# Laboratory results: ChEMBL document CHEMBL5107962, “Covalent sortase A inhibitor ML346 prevents Staphylococcus aureus infection of Galleria mellonella” (RSC Med Chem, 2022)
# Calls of active or inactive are those of the source. The calls are words filed in the database; no cut-off is given here.
# How the values were obtained:
# Streptococcus pyogenes [1] = experiment: (§1) Irreversible inhibition of recombinant Streptococcus pyogenes sortase A deltaN81 expressed in Escherichia coli BL21(DE3) cells using Abz-LPATG-Dnp as substrate assessed as Kinact/Ki ratio preincubated for 60 mins followed by substrate addition and measured every 1 min for 15 mins by fluorescence intensity based assay; conditions: time 75.0 min
# Summary of the method: (§2)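 Variable inhibitor concentrations incubated with SaSrtAΔN24 or SpSrtAΔN81 for different times, followed by FRET enzyme kinetics with Abz-LPATG-Dnp. kobs fitted as kinact × [I]/(KI + [I]) to give kinact and KI.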
# Staphylococcus aureus [2] = experiment: Anti-infectivity against methicillin-resistant Staphylococcus aureus USA300 infected in Galleria mellonella larvae assessed as survival at 12.5 mg/kg and measured after 120 hrs; assay type: functional, organism-based
# Summary of the method: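 G. mellonella larvae (2-2.5 cm, creamy), starved 24 h at room temperature. S. aureus grown in TSB to A600 1.0, washed and resuspended in PBS, premixed with compound in vehicle (5% DMSO, 20% PEG300, 75% PBS with 6.6% solutol HS-15). Injected into last proleg at about 1 × 10^6 CFU/larva (Newman) or 1 × 10^7 CFU/larva (USA300). Groups of 15 kept at 37 °C, survival recorded 120 h, Mantel–Cox test.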
# Staphylococcus aureus [3] = experiment: Antibiofilm activity against methicillin-resistant Staphylococcus aureus USA300 assessed as reduction in biofilm biomass at 25 to 200 uM incubated for 18 hrs by crystal violet staining based microplate reader analysis; assay type: functional, organism-based; conditions: dose 25-200 µM
# Summary of the method: (§3)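 S. aureus overnight culture diluted 1:1000 in TSB with inhibitor, grown static at 37 °C for 18 h. Wells rinsed with PBS, fixed with methanol 10 min, stained with 0.1% crystal violet 15 min. Stain dissolved in 33% acetic acid and A600 read. Three independent experiments, mean ± SEM.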
# [4] = test system: Sortase A (Staphylococcus aureus), Q9S446 [UNDEFINED MUTATION]; experiment: as §1, with “Staphylococcus aureus” for “Streptococcus pyogenes”, “deltaN24” for “deltaN81”; conditions: time 75.0 min; summary of the method: as §2
# Sortase A [5] = biological target: T1, Sortase A (Staphylococcus aureus, UniProt Q9S446); experiment: Inhibition of recombinant Staphylococcus aureus sortase A deltaN24 transpeptidation expressed in Escherichia coli BL21 (DE3) cells using Abz-LPATG-Dnp as substrate preincubated for 20 mins followed by substrate addition and measured every 1 min for 15 mins by FRET assay
# Summary of the method: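 His-tagged enzyme purified by Ni-NTA and gel filtration. 1 µM SrtA preincubated with compound (0.05–50 µM) for 20 min at room temperature in 50 mM Tris-HCl pH 7.5, 150 mM NaCl, 5 mM CaCl2. Reaction started with 10 µM Abz-LPATG-Dnp, read at ex 309/em 420 nm. IC50 from a sigmoidal dose–response fit; triplicates, two experiments.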
# [6] = Irreversible inhibition of recombinant Streptococcus pyogenes sortase A deltaN81 expressed in Escherichia coli BL21(DE3) cells using Abz-LPATG-Dnp as substrate preincubated for 10 mins followed by substrate addition and measured every 1 min for 15 mins by FRET-based assay
# Sortase A [7] = biological target: T1, Sortase A; experiment: Inhibition of recombinant Staphylococcus aureus sortase A deltaN24 transpeptidation expressed in Escherichia coli BL21 (DE3) cells using IsdA64 to 323 as substrate preincubated for 20 mins followed by substrate addition and measured after 1.5 hrs by SDS-PAGE-based assay
# Summary of the method: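 SrtA (200 µg mL-1) preincubated with inhibitor (1–50 µM) for 20 min at room temperature in Tris pH 7.5, NaCl, CaCl2 buffer. IsdA64-323 (300 µg mL-1 final) and 3 mM (Gly)3 added, incubated at 37 °C for 1.5 h, then run on 12% SDS-PAGE. IC50 from band quantification of precursor and mature product. Two independent experiments.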
# [8] = test system: Sortase A (Staphylococcus aureus), Q9S446 [UNDEFINED MUTATION]; experiment: Irreversible inhibition of recombinant Staphylococcus aureus sortase A deltaN24 expressed in Escherichia coli BL21(DE3) cells assessed as thermal stabilization by measuring change in melting temperature incubated for 15 mins by Nano DSF assay
# Summary of the method: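 40 µg SaSrtAΔN24 (wild type or C184A) in 100 µL 50 mM Tris-HCl pH 9.0, 150 mM NaCl, 5 mM CaCl2 incubated with compound for 15 min at room temperature, then centrifuged. Label-free nanoDSF read at 330/350 nm while ramping 30–90 °C at 2 °C per min. Tm taken from the first derivative of the ratio.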
# [9] = Selectivity ratio of Ki for irreversible inhibition of recombinant Staphylococcus aureus sortase A deltaN24 expressed in Escherichia coli BL21(DE3) cells to Ki for irreversible inhibition of recombinant Streptococcus pyogenes sortase A deltaN81 expressed in Escherichia coli BL21(DE3) cells
# Sortase A [10] = biological target: T1, Sortase A; experiment: Irreversible inhibition of recombinant Staphylococcus aureus sortase A deltaN24 expressed in Escherichia coli BL21(DE3) cells using Abz-LPATG-Dnp as substrate preincubated for 20 mins followed by substrate addition and measured every 1 min for 15 mins by FRET-based assay
# Summary of the method: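 SaSrtAΔN24 preincubated with compound for 10, 20, 40 or 60 min before FRET IC50 determination with Abz-LPATG-Dnp in Tris pH 7.5, NaCl, CaCl2 buffer.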
# Streptococcus pyogenes [11] = experiment: Irreversible inhibition of recombinant Streptococcus pyogenes sortase A deltaN81 expressed in Escherichia coli BL21(DE3) cells using Abz-LPATG-Dnp as substrate assessed as increase in Km preincubated for 60 mins followed by substrate addition and measured every 1 min for 15 mins by FRET-based assay; conditions: time 75.0 min
# Summary of the method: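 SrtA (5 µM) incubated 1 h at room temperature with compound or DMSO, then inhibitor removed by centrifugal filtration. Aliquots taken before and after filtration were assayed with Abz-LPATG-Dnp (0.78–200 µM for Sa enzyme, 0.2–50 µM for Sp enzyme) at ex 309/em 420 nm for 15 min. Km fitted; MTSET as control; triplicates, run in duplicate.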
# [12] = Toxicity in Galleria mellonella larvae assessed as survivability measured after 120 hrs
# Summary of the method: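 G. mellonella larvae (2-2.5 cm, creamy), starved 24 h, injected with 10 µL compound in vehicle (5% DMSO, 20% PEG300, 75% PBS with 6.6% solutol HS-15). Kept at 37 °C; survival and appearance recorded over 120 h with photography. Three independent experiments.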
# [13] = Selectivity ratio of Kinact for irreversible inhibition of recombinant Staphylococcus aureus sortase A deltaN24 expressed in Escherichia coli BL21(DE3) cells to Kinact for irreversible inhibition of recombinant Streptococcus pyogenes sortase A deltaN81 expressed in Escherichia coli BL21(DE3) cells
# Staphylococcus aureus [14] = experiment: Antibacterial activity against Staphylococcus aureus USA300 assessed as inhibition of bacterial growth incubated for 16 to 18 hrs; assay type: functional; conditions: time 16-18 hrs
# Summary of the method: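 Broth microdilution: S. aureus in TSB, E. coli in LB. Overnight cultures diluted 1:1000, grown at 37 °C to A600 0.6, then diluted 1:400 into two-fold compound dilutions. Incubated 16–18 h at 37 °C without shaking. MIC taken as the lowest concentration with no visible growth. Two independent experiments.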
# Staphylococcus aureus [15] = experiment: Antibiofilm activity against wild type Staphylococcus aureus Newman assessed as reduction in biofilm biomass at 25 to 200 uM incubated for 18 hrs by crystal violet staining based microplate reader analysis; assay type: functional, organism-based; conditions: dose 25-200 µM; summary of the method: as §3
compound,measurement,setting,value
COc1ccc(/C=C/C=C2C(=O)NC(=O)NC2=O)cc1,Ratio,Streptococcus pyogenes [1],0.064 µM⁻¹ min⁻¹
same,Activity,Staphylococcus aureus [2],Active
same,Activity,Staphylococcus aureus [3],Active
same,Ratio,[4],0.075 µM⁻¹ min⁻¹
same,IC50,Sortase A [5],0.37 µM
same,IC50,[6],3.7 µM
same,IC50,Sortase A [7],2.65 µM
same,ΔTm,[8],4.1 °C
same,Ratio,[9],4
same,IC50,Sortase A [10],0.5 µM
same,inhibition,Streptococcus pyogenes [11],Active
same,Activity,[12],Non-Toxic
same,Ratio,[13],4
same,MIC,Staphylococcus aureus [14],> 512 µg/mL
same,Activity,Staphylococcus aureus [15],Active
